Measurements from ChEMBL document CHEMBL1155318, “Discovery of novel phenethylpyridone derivatives as potent melanin-concentrating hormone 1 receptor antagonists” (Bioorg Med Chem Lett, 2009).

Tests used:
Adenosine receptor A2a = Adenosine receptor A2a (Homo sapiens, UniProt P29274); test: Inhibition of adenosine receptor A2A
Mu-type opioid receptor = Mu-type opioid receptor (Homo sapiens, UniProt P35372); test: Inhibition of mu-type opioid receptor
[1] = target: T1, Muscarinic acetylcholine receptor M1 (Homo sapiens, UniProt P11229); test: Inhibition of muscarinic M1 receptor
T1 sequence (P11229 whole entry): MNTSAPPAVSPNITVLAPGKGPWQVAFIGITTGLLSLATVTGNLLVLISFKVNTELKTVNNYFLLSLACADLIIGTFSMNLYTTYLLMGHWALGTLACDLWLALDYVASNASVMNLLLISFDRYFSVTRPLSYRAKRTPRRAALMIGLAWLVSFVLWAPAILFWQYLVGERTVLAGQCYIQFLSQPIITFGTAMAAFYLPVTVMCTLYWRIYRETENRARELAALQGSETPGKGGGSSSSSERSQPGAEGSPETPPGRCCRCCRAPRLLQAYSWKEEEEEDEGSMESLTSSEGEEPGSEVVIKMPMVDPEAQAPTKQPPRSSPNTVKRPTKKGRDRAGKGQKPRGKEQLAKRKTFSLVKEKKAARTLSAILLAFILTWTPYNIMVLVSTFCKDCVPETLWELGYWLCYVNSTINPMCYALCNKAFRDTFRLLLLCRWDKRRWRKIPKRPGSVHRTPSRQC

[2] = Metabolic stability in human liver microsomes after 30 mmins; type: ADME, Microsome; details: read-out: Stability
Outline: (§1)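 Hepatic microsomes (human or mouse) are incubated with compound for 30 min. The read-out is % of parent remaining. Values are means of n = 2.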

[3] = Inhibition of adrenergic alpha1 receptor
[4] = target: Voltage-gated inwardly rectifying potassium channel KCNH2 (Homo sapiens, UniProt Q12809); test: Inhibition of human ERG potassium channel 1
Sequence of Voltage-gated inwardly rectifying potassium channel KCNH2 (Q12809 whole entry): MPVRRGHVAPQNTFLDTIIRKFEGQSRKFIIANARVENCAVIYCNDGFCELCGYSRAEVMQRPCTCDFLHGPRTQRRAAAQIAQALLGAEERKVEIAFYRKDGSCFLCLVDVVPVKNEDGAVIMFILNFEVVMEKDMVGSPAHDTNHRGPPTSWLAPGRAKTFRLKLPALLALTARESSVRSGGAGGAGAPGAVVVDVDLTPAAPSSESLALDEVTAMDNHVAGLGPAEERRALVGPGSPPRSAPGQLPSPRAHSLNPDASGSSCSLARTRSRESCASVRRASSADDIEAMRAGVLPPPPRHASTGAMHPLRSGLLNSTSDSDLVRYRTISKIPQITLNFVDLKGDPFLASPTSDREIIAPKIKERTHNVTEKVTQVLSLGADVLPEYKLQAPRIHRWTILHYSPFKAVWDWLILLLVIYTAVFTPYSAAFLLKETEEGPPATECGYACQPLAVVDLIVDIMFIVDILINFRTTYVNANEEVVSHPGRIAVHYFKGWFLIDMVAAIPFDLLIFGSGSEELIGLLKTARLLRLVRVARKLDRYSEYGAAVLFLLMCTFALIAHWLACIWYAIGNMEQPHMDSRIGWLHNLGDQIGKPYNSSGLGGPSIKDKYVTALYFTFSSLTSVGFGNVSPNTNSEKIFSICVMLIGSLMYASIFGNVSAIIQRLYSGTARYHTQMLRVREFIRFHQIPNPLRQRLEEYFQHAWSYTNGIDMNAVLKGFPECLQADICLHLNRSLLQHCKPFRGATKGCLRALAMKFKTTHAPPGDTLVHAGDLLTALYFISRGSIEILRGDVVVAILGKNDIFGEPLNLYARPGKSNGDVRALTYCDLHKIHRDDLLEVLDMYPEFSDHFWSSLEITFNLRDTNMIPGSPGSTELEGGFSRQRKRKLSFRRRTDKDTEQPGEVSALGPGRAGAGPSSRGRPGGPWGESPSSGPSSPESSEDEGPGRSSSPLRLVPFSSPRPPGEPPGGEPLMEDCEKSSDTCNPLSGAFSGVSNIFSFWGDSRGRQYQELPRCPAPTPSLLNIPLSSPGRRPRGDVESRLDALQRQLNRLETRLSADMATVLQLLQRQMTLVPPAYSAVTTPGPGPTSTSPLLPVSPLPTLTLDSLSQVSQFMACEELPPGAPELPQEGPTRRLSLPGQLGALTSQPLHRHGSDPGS

Histamine H4 receptor = Histamine H4 receptor (Homo sapiens, UniProt Q9H3N8); test: Inhibition of histamine H4 receptor
[5] = target: Delta-type opioid receptor (Homo sapiens, UniProt P41143); test: Inhibition of delta-type opioid receptor
Sequence of Delta-type opioid receptor (P41143 whole entry): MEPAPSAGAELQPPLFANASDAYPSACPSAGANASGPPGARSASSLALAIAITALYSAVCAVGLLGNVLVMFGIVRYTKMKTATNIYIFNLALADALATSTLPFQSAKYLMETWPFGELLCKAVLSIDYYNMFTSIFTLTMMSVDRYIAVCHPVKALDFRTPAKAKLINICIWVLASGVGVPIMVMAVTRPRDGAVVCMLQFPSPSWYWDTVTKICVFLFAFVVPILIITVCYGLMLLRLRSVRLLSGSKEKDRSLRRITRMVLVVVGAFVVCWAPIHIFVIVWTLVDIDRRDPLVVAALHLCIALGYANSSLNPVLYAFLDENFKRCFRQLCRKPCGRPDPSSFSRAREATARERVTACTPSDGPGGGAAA

[6] = target: T2, Melanin-concentrating hormone receptor 1 (Homo sapiens, UniProt Q99705); test: Antagonistic activity against MCH1R expressed on CHOK1 cells assessed as intracellular calcium mobilization by FLIPR; type: functional, cell-based, CHO-K1
T2 sequence (Q99705 whole entry): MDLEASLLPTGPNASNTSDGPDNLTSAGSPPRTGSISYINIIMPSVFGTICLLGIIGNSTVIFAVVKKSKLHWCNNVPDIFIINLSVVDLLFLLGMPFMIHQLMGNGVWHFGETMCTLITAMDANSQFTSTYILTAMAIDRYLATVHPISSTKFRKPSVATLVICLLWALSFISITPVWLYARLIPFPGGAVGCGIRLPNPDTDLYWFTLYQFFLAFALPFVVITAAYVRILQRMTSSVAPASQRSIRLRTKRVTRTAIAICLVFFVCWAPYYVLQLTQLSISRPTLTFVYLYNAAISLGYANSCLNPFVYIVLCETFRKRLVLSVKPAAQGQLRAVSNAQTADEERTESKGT

Histamine H3 receptor = Histamine H3 receptor (Homo sapiens, UniProt Q9Y5N1); test: Inhibition of histamine H3 receptor
Sequence of Histamine H3 receptor (Q9Y5N1 whole entry): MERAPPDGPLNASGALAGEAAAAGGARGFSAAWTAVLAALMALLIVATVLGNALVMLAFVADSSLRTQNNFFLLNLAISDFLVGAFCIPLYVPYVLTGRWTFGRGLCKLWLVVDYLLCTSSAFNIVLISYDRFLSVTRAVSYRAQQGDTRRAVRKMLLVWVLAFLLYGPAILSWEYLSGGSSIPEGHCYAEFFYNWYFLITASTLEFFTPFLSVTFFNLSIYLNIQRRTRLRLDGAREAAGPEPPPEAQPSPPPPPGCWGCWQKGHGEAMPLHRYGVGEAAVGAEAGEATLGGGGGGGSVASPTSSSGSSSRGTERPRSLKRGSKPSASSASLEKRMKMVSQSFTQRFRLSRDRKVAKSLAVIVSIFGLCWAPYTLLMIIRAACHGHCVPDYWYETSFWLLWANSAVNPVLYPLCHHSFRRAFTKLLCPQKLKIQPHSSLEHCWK

[7] = target: Kappa-type opioid receptor (Homo sapiens, UniProt P41145); test: Inhibition of kappa-type opioid receptor
Sequence of Kappa-type opioid receptor (P41145 whole entry): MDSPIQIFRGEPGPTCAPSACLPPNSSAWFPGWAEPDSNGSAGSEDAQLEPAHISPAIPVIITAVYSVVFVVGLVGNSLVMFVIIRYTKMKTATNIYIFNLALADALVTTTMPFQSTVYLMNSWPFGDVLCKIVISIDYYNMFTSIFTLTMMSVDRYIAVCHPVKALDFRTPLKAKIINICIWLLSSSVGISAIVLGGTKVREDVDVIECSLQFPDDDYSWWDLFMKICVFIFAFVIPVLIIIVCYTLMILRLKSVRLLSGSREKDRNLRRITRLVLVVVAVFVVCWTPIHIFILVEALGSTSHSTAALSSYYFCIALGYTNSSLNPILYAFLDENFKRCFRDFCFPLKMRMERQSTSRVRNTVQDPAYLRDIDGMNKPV

[8] = Metabolic stability in mouse liver microsomes after 30 mmins; type: ADME, Microsome; details: read-out: Stability; outline: as §1
Histamine H1 receptor = Histamine H1 receptor (Homo sapiens, UniProt P35367); test: Inhibition of histamine H1 receptor
Sequence of Histamine H1 receptor (P35367 whole entry): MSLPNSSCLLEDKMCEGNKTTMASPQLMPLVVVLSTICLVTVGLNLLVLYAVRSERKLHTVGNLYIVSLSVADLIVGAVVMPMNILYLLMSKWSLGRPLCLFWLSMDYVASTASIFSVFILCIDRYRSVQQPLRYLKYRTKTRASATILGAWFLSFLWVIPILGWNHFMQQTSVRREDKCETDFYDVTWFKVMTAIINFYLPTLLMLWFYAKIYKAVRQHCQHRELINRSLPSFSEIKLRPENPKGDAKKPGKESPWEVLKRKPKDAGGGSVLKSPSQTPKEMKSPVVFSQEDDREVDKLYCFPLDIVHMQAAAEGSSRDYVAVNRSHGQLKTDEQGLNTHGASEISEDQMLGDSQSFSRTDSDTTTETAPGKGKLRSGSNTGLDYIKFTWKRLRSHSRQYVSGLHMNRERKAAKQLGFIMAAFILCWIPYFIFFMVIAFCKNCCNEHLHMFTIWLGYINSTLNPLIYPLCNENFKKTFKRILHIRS

[9] = target: T2, Melanin-concentrating hormone receptor 1; test: Displacement of [125I]MCH from human recombinant MCH1R expressed on CHOK1 cell membrane; type: cell membranes, CHO-K1
Outline: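 Competition binding with [125I]MCH on membranes of CHO-K1 cells expressing human recombinant MCH-1R. Inhibition of radioligand binding is measured. Values are means of n = 2.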

Histamine H2 receptor = Histamine H2 receptor (Homo sapiens, UniProt P25021); test: Inhibition of histamine H2 receptor
Sequence of Histamine H2 receptor (P25021 whole entry): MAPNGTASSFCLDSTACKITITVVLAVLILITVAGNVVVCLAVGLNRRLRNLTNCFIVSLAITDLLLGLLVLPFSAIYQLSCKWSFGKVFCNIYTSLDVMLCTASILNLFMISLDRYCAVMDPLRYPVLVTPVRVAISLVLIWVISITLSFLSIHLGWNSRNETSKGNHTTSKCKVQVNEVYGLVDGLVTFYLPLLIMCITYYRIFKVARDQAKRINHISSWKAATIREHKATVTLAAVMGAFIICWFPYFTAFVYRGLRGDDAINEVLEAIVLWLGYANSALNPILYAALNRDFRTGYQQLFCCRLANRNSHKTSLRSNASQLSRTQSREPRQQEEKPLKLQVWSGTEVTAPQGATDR

Sequence of Adenosine receptor A2a (P29274 whole entry): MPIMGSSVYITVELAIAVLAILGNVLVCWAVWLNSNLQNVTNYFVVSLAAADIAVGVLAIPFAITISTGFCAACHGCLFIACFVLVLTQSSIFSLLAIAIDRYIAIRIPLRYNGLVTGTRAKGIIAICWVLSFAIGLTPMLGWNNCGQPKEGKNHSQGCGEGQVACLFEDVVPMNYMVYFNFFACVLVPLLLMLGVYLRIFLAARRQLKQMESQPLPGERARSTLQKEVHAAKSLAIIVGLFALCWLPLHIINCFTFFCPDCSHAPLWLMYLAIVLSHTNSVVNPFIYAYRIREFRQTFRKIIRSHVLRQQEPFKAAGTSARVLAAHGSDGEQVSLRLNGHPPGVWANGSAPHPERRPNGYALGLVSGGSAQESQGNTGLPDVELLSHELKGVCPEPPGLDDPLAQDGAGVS
Sequence of Mu-type opioid receptor (P35372 whole entry): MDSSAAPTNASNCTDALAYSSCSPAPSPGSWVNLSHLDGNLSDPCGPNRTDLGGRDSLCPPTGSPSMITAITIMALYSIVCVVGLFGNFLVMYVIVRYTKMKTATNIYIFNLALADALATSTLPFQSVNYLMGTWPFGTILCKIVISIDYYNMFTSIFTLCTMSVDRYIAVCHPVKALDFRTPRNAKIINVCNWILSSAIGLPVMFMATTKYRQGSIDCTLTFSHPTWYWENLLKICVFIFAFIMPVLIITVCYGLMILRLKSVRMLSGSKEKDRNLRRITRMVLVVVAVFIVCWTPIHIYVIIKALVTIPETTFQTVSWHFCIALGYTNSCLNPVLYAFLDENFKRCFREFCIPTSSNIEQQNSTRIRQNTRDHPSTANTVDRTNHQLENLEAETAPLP

SMILES | remaining at 30 min [2] [%] | remaining at 30 min [8] [%] | IC50 [9] [nM] | also measured
CCCNCc1ccc(CCn2ccc(OCc3ccc(F)cc3)cc2=O)cn1 | 87 | 76 | 11 | 
O=c1cc(OCc2ccc(F)cc2)ccn1-c1ccc(CN2CCCC2)cc1 |  |  | > 1000 | 
CCCNCc1ccc(COn2ccc(OCc3ccc(F)cc3)cc2=O)cc1 | 72 | 74 | 34 | 
O=c1cc(OCc2ccc(F)cc2)ccn1CCc1ccc(N2CCCC2)cc1 |  |  | > 1000 | 
CCN(CC)Cc1ccc(CCn2ccc(OCc3ccc(F)cc3)cc2=O)cc1 | 54 | 26 |  | 
CCCNCc1ccc(CCn2ccc(OCc3ccc(F)cc3)cc2=O)cc1 | 85 | 62 |  | IC50 (Adenosine receptor A2a): > 5 µM; IC50 (Mu-type opioid receptor): > 5 µM; IC50 [1]: > 5 µM; IC50 [3]: > 5 µM; IC50 (Histamine H4 receptor): > 5 µM; IC50 [5]: > 5 µM; IC50 [6]: 20 nM; IC50 (Histamine H3 receptor): > 5 µM; IC50 [7]: > 5 µM; IC50 (Histamine H1 receptor): > 5 µM; IC50 (Histamine H2 receptor): > 5 µM
O=c1cc(OCc2ccc(F)cc2)ccn1-c1cccc(OCCN2CCCC2)c1 |  |  | > 1000 | 
O=c1cc(OCc2ccc(F)cc2)ccn1Cc1cccc(OCCCN2CCCC2)c1 |  |  | 30 | 
CCCN(CCF)Cc1ccc(CCn2ccc(OCc3ccc(F)cc3)cc2=O)cc1 | 0 | 0 | 11 | 
O=c1cc(OCc2ccc(F)cc2)ccn1Cc1cccc(OCCN2CCCC2)c1 |  |  | 29 | 

Further compounds by falling IC50 [9], results first:

remaining at 30 min [2] [%] | remaining at 30 min [8] [%] | IC50 [9] [nM] | SMILES | also measured
91 | 93 | 7 | CCCNCc1ccc(CCn2ccc(OCc3ccc(F)cc3)cc2=O)nc1 | IC50 (Adenosine receptor A2a): > 5 µM; IC50 (Mu-type opioid receptor): > 5 µM; IC50 [1]: > 5 µM; IC50 [3]: > 5 µM; IC50 [4]: 5.1 µM; IC50 (Histamine H4 receptor): > 5 µM; IC50 [5]: > 5 µM; IC50 [6]: 27 nM; IC50 (Histamine H3 receptor): > 5 µM; IC50 [7]: > 5 µM; IC50 (Histamine H1 receptor): > 5 µM; IC50 (Histamine H2 receptor): > 5 µM
 |  | 5.6 | O=c1cc(OCc2ccc(F)cc2)ccn1-c1ccc(OCCN2CCCC2)cc1 | 
0 | 0 | 5.4 | CCCN(CCOC)Cc1ccc(CCn2ccc(OCc3ccc(F)cc3)cc2=O)cc1 | 
4 | 1 | 5.2 | CCCN(Cc1ccc(CCn2ccc(OCc3ccc(F)cc3)cc2=O)cc1)C(C)C | 
60 | 39 | 5 | O=c1cc(OCc2ccc(F)cc2)ccn1CCc1ccc(CN2CCCC2)cc1 | 
0 | 0 | 4.9 | CCCN(Cc1ccc(CCn2ccc(OCc3ccc(F)cc3)cc2=O)cc1)CC(C)C | 
26 | 6 | 4.4 | CCCN(CC)Cc1ccc(CCn2ccc(OCc3ccc(F)cc3)cc2=O)cc1 | 
1 | 1 | 3.5 | CCCN(Cc1ccc(CCn2ccc(OCc3ccc(F)cc3)cc2=O)cc1)C1CCCC1 | 
58 | 22 | 3.5 | CCCN(C)Cc1ccc(CCn2ccc(OCc3ccc(F)cc3)cc2=O)cc1 | 
1 | 1 | 3.3 | CCCN(CCC)Cc1ccc(CCn2ccc(OCc3ccc(F)cc3)cc2=O)cc1 | 
